Activity calls are given as the source filed them. No cut-off for these calls is given here.

The target in data set [1] is Protective antigen (Bacillus anthracis) (UniProt P13423). The data set is described as follows: Inhibition of Bacillus anthracis Protective antigen-mediated cytotoxicity in RAW264.7 cells at 10 uM compound co-treated for 5 hrs with antigen by MTT assay in presence of lethal factor. Format: cell-based. A general note: Tetrazolium dyes change colour on reduction, which living cells bring about.

The target is the same in data set [2]. Briefly: Inhibition of Bacillus anthracis Protective antigen assessed as reduction in PA83 level in CHO C4 cells at 100 uM after 1 hr by Western blot analysis relative to untreated-control in presence of lethal factor. It is filed as cell-based. A general note: A western blot detects proteins with antibodies after separation by electrophoresis.
The target is the same in data set [3]. The data set is described as follows: Inhibition of Bacillus anthracis Protective antigen-mediated cytotoxicity in RAW264.7 cells by MTT assay in presence of fetal bovine serum. It is filed as cell-based.
Data set [4] has the same target. Briefly: Inhibition of Bacillus anthracis Protective antigen-mediated cytotoxicity in RAW264.7 cells at 3 uM compound co-treated for 5 hrs with antigen measured after 48 hrs by MTT assay in presence of FP59. It is filed as cell-based.
In data set [5] the test system is HT-1080. The data set is described as follows: Cytotoxicity against human HT1080 cells compound incubated at 10 to 100 uM for extended period by MTT assay. It is filed as cell-based. The settings on record: ht-1080, 100 µM. An outline of the steps:
(§1)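 Compound toxicity was measured in serum-free DMEM with 10 mM Hepes pH 7.3 and gentamicin at 37°C, by MTT read-out. There were two exposure schemes: a 5-h exposure, or a 54-h incubation in which the inhibitor was removed from the medium after 5 h. MTT cannot distinguish growth inhibition from toxicity.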

For data set [6], the species on record is Homo sapiens. Briefly: Inhibition of human furin-mediated TGFalpha-PE38 cleavage at 1 to 100 uM after 1 hr by Western blot analysis. An outline of the steps: (§2)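 Substrate at 100 nM (purified PA for PA83 cleavage; TGFα-PE38 with a furin-cleavable RKKR linker) was mixed with 1, 10 or 100 μM inhibitor, or 1% DMSO. Buffer: 50 mM Hepes pH 7.5, 2 mM CaCl2, 0.5 mM EDTA, 0.2% octyl glucoside. Soluble human furin was added at 1 nM final for 1 h at 37°C. The reaction was boiled in SDS dye, run on a 4–20% gel and blotted with anti-PA or anti-Pseudomonas exotoxin serum.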

For data set [7], the target named is Protective antigen (Bacillus anthracis) (UniProt P13423). Briefly: Inhibition of Bacillus anthracis Protective antigen assessed as reduction in PA63 level in CHO C4 cells at 100 uM after 1 hr by Western blot analysis relative to untreated-control. Format: cell-based.
Data set [8] shares this target. The data set is described as follows: Inhibition of human furin-mediated Bacillus anthracis PA83 cleavage at 1 to 100 uM after 1 hr by Western blot analysis. The essentials:
as §2

Data set [9] concerns RAW264.7. Briefly: Cytotoxicity against mouse RAW264.7 cells compound incubated at 10 to 100 uM for extended period by MTT assay. The settings on record: raw264.7, 100 µM. It is filed as cell-based. An outline of the steps:
as §1

In data set [10] the target is Protective antigen (Bacillus anthracis) (UniProt P13423). The data set is described as follows: Inhibition of Bacillus anthracis Protective antigen assessed as reduction in PA83 level in CHO C4 cells at 100 uM after 1 hr by Western blot analysis relative to untreated-control. It is filed as cell-based.
Data set [11] has the same target. Briefly: Inhibition of Bacillus anthracis Protective antigen-mediated cytotoxicity in human HT1080 cells by MTT assay in presence of fetal bovine serum. Format: cell-based. Particulars: HT-1080.
Data set [12] has as its system HT-1080. The data set is described as follows: Cytotoxicity against human HT1080 cells at 10 to 100 uM by MTT assay. The settings on record: ht-1080, 100 µM. Format: cell-based. The essentials:
as §1

Data set [13] concerns RAW264.7. The data set is described as follows: Cytotoxicity against mouse RAW264.7 cells at 10 to 100 uM by MTT assay. It is filed as cell-based. Particulars: raw264.7, 100 µM. An outline of the steps: as §1
Data set [14] has as its target Protective antigen (Bacillus anthracis) (UniProt P13423). The data set is described as follows: Inhibition of Bacillus anthracis Protective antigen-mediated cytotoxicity in RAW264.7 cells compound co-treated for 5 hrs with antigen by MTT assay in presence of lethal factor. It is filed as cell-based.
Data set [15] has the same target. Briefly: Inhibition of Bacillus anthracis Protective antigen-mediated cytotoxicity in RAW264.7 cells at 100 uM compound co-treated for 5 hrs with antigen by MTT assay in presence of lethal factor. It is filed as cell-based.
Data set [16] has the same target. The data set is described as follows: Inhibition of Bacillus anthracis Protective antigen-mediated cytotoxicity in RAW264.7 cells at 100 uM compound co-treated for 5 hrs with antigen measured after 48 hrs by MTT assay in presence of FP59. Format: cell-based.
Data set [17] shares this target. Briefly: Inhibition of matrix metalloprotease activated Bacillus anthracis Protective antigen-mediated cytotoxicity in HT1080 cells at 100 uM compound co-treated for 5 hrs with antigen measured after 48 hrs by MTT assay in presence of FP59. Particulars: HT-1080. It is filed as cell-based.
Data set [18] shares this target. Briefly: Inhibition of Bacillus anthracis Protective antigen-mediated cytotoxicity in HT1080 cells at 100 uM compound co-treated for 5 hrs with antigen measured after 48 hrs by MTT assay in presence of FP59. It is filed as cell-based. Particulars: HT-1080.

Chain of Protective antigen (Bacillus anthracis) (P13423 whole entry): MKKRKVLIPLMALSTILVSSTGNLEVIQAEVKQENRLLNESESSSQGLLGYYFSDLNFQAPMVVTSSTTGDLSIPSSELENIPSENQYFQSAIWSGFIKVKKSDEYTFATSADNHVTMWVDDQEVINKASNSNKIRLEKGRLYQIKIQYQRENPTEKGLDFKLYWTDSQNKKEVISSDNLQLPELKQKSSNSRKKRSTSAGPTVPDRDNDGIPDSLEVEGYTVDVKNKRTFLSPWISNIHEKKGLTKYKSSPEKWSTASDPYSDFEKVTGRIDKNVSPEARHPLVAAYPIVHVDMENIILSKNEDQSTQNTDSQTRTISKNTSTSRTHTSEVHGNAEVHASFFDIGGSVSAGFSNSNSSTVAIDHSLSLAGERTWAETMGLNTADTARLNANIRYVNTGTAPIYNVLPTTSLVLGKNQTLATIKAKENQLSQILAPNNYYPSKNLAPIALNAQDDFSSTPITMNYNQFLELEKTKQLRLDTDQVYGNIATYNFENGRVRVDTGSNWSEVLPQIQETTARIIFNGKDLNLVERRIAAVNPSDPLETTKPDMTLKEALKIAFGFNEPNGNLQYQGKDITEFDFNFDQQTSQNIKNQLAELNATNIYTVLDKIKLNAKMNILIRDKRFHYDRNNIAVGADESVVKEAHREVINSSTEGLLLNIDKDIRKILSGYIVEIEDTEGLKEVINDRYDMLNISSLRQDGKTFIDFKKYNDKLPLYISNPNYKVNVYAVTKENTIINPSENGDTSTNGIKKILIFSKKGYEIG

Consider `Oc1ccccc1/C=N/c1ccc(Cc2ccc(/N=C/c3ccccc3O)c(O)c2)cc1O`, for which the inhibition entry in data set [1], in data set [4], in [7] and in data set [8] was “Active” in each case. Besides, the inhibition entry in [2], in [3], in [6], in data set [10] and in data set [11] was “inactive” in each case. The Activity entry in data set [5] and in [9] was “Toxic” in each case.
Regarding `NC(=O)c1ccccc1NC(=O)c1ccc(C(=O)Nc2ccccc2C(N)=O)cc1`, the Activity entry in data set [12] and in data set [13] was “Non-toxic” throughout. Also, the inhibition result in data set [1], in data set [4] and in data set [7] was “Active” each time. The inhibition entry in data set [2], in data set [3], in data set [6], in data set [8], in data set [10] and in data set [11] was “inactive” each time.
Consider `NC(=O)c1ccccc1NC(=O)c1cccc(C(=O)Nc2ccccc2C(N)=O)c1`, for which the inhibition entry in data set [14] is “Active”.
Regarding `O=c1c(O)c(-c2ccc(O)c(O)c2)oc2cc(O)cc(O)c12`, the inhibition entry in data set [2], in data set [3], in data set [6], in data set [7], in data set [8] and in data set [10] was “inactive” throughout. The inhibition result in [11] was “inactive”. Also, the inhibition entry in data set [15], in data set [16], in data set [17] and in data set [18] was “Active” in each case.

The values are drawn from ChEMBL document CHEMBL2176964, “Small molecule inhibitors of Bacillus anthracis protective antigen proteolytic activation and oligomerization” (J Med Chem, 2012).
